Screening results: PubChem, Broad Institute
In the library only some 1.7% were active in any assay of this set; here they are far more common.
Rtt109 HAT inh: blocks Candida albicans Rtt109/Vps75 acetyltransferase activity; purified Rtt109/Vps75, ThioGlo CoA-SH fluorescence, 4 h; inhibition, % at 34.9 µM; hit rate 0.16% among 330,000;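 active means inhibition of at least 50% in every replicate; inconclusive means best replicate reaches 50% inhibition but some replicates fall short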
Target sequence (Q5AAJ8 whole entry, looked up): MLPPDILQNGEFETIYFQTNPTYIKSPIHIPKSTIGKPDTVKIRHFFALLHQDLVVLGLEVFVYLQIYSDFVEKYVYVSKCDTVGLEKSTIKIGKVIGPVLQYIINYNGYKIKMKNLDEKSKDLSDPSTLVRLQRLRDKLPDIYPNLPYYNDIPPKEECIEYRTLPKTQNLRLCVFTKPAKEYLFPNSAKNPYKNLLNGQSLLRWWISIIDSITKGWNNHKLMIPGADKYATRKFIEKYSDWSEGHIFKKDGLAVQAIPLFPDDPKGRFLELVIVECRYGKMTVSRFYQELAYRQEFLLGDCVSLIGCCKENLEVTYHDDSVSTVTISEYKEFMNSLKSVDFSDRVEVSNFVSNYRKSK
SKKanGAS inh: inhibitors of SKKanGAS S. pyogenes growth in kanamycin (SK-promoter or general growth effect); inhibition, % at 7.5 µM; BacTiter-Glo, 6 h; hit rate 1.3% among 300,000;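 active means mean replicate score, as percent of positive control median, at least 50; inconclusive means mean below 50 but one replicate at or above 50; inactive means mean and every replicate below 50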;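 further: strain carries kanamycin resistance gene driven by streptokinase promoter and grows in 40 µg/ml kanamycin; loss of luminescence reflects streptokinase promoter inhibition or plain growth inhibition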
FN deposition inh: fibronectin deposition inhibition | AH1F fibroblasts, Alexa488-fibronectin deposition fluorescence, overnight | hit rate 0.086% among 350,000 | inhibition, % at 12.6 µM;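 active means mean inhibition across replicates of 30% or more, regardless of how many single replicates reach that level; inconclusive means mean under 30% yet at least half of replicates reach 30%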
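Schedule: 1 h cell adhesion before compound, then overnight fibronectin incubation; test system: AH1F fibroblast monolayer depositing Alexa488-labelled fibronectin into matrix; quantity: 10000 AH1F cells per well; probe or stimulus: fluorescent fibronectin at 24 nM final; signal: fluorescence, ex 485 nm, em 525 nm; evaluation: percent inhibition as loss of matrix-bound fibronectin fluorescence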
CSC inhib: blocks cancer stem cells; cancer stem cell-like cells viability, luminescence; inhibition, % at 7.5 µM; hit rate 1.1% among 300,000; AID 2717; in the data active means inhibition above about 75%; inconclusive means no clear call, values can overlap the other calls; tested in HMLE shEcad cells
PfHsp90 yeast 2: inhibits growth of yeast expressing Plasmodium falciparum Hsp90; inhibition, % at 9.4 µM; hit rate 0.32% among 310,000; S. cerevisiae expressing PfHsp90, BacTiter-Glo ATP, 48 h; yeast lacking PDR1 and PDR3 efflux regulators;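 active means every replicate shows inhibition above about 80%, whatever the replicate mean, limit read from the data; inconclusive means mean inhibition reaches the set limit but some replicate falls short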
PglD DTNB: blocks C. jejuni PglD acetyltransferase activity | purified PglD enzyme, DTNB colorimetric CoA detection | inhibition, % at 12.5 µM | hit rate 0.098% among 360,000 | AID 602405; in the data active means inhibition above about 16%, passing the limit was not always enough; inconclusive means no clear call, values can overlap the other calls
Hits are given with their value; i = inactive; ? = inconclusive; nt = no result given.

SMILES	Rtt109 HAT inh	SKKanGAS inh	FN deposition inh	CSC inhib	PfHsp90 yeast 2	PglD DTNB
COc1cc2c(OC(C)=O)c3c(c(-c4ccc5c(c4)OCO5)c2cc1OC)C(=O)OC3	i	i	nt	i	i	i
COc1ccc(/C=C2\C(=O)c3ccccc3OC2c2ccccc2)cc1 (centres undefined)	i	i	i	82	i	nt
COC(=O)c1cc(S(=O)(=O)n2nc(C)c(Br)c2C)c(Cl)cc1Cl	i	72	nt	i	i	i
Cc1noc(C)c1NC(=O)Nc1cccc2c1O[C@H](CN(C)C(=O)Nc1cccc3ccccc13)[C@@H](C)CN([C@H](C)CO)C2=O	nt	nt	nt	nt	nt	16
CCOc1ccc(/C=C2\SC(=S)NC2=O)cc1OC	i	i	i	i	i	i
COc1cc2nc(Nc3ccc(C)c(Cl)c3)nc(N)c2cc1OC	i	i	i	105.9	i	i
CC(C)NC(=O)N(C)C[C@H]1Oc2ccc(NC(=O)CCC(F)(F)F)cc2C(=O)N([C@@H](C)CO)C[C@H]1C	nt	nt	nt	nt	nt	i
C[C@H](CO)N1C[C@H](C)[C@@H](CN(C)C(=O)c2ccccc2)OCCCC[C@H](C)Oc2ccc(NC(=O)CCC(F)(F)F)cc2C1=O	nt	nt	i	nt	nt	i
Cc1cc(C)n(S(=O)(=O)c2cc(C(=O)O)c(Cl)cc2Cl)n1	i	i	nt	i	i	i
O=C(c1ccccc1)N1C[C@H]2[C@@H](c3ccccc31)[C@@H](CO)N2Cc1cocn1	nt	nt	nt	nt	nt	i
Cc1ccc(S(=O)(=O)N(C)C[C@@H]2OCCCC[C@@H](C)Oc3ccc(N(C)C)cc3C(=O)N([C@H](C)CO)C[C@H]2C)cc1	nt	nt	i	nt	nt	i
CCC(=O)N[C@@H]1CC[C@H](CC(=O)NCCN2CCCCC2)O[C@@H]1CO	nt	nt	i	nt	nt	i
O=C(c1ccc(Cl)cc1)c1c[nH]c(C(=O)NNc2ccccc2)c1	i	i	i	95	i	nt
O=C(C[C@H]1C=C[C@@H](NC(=O)C2CC2)[C@@H](CO)O1)NC1CCC1	nt	nt	i	nt	nt	i
CCn1cc([N+](=O)[O-])c(C(=O)Nc2nc(-c3ccc(C)cc3)c(C)s2)n1	i	i	nt	102	nt	nt
Cc1noc(C)c1S(=O)(=O)Nc1cccc2c1O[C@@H](CN(C)C(=O)NC1CCCCC1)[C@@H](C)CN([C@H](C)CO)C2=O	nt	nt	i	nt	nt	i
CC(C)CC#Cc1ccc([C@@H]2[C@@H](CO)N3CCCCN(S(=O)(=O)Cc4ccccc4)C[C@@H]23)cc1	nt	nt	nt	nt	nt	i
CCC1C/C(=C\c2cccnc2)C(=O)/C(=C/c2cccnc2)C1 (centres undefined)	i	nt	i	nt	100	nt
Fc1ccc(-[n+]2nc(Nc3ccccc3)sc2-c2c3ccccc3cc3ccccc23)cc1	i	56.9	i	103.1	i	i
O=C(/C=C/c1ccccc1)NC(NC(=S)Nc1ccc(Cl)cc1)C(Cl)(Cl)Cl (centres undefined)	i	63	i	i	i	i
c1ccc(-n2c(-c3cccs3)nc3nc4ccccc4nc32)cc1	i	i	i	i	i	nt
CCC(=O)N(C)C[C@H]1Oc2cc(-c3cccc(F)c3)ccc2S(=O)(=O)N([C@H](C)CO)C[C@@H]1C	nt	nt	nt	nt	nt	i
CNC[C@H]1OCCCC[C@H](C)Oc2ccc(NC(=O)Nc3cccc4ccccc34)cc2C(=O)N([C@@H](C)CO)C[C@@H]1C	nt	nt	nt	nt	nt	i
C[C@@H]1CN([C@H](C)CO)C(=O)c2cc(N(C)C)ccc2O[C@H]1CN(C)C(=O)Nc1ccc(C(F)(F)F)cc1	nt	nt	i	nt	nt	i
O=[N+]([O-])/C=C\c1ccc(N2CCCC2)c(F)c1	i	i	nt	nt	105.5	i
SMILES	Rtt109 HAT inh	SKKanGAS inh	FN deposition inh	CSC inhib	PfHsp90 yeast 2	PglD DTNB
Cc1ccccc1-c1nc2c(s1)CCc1onc(-c3ccc(Cl)cc3)c1-2	i	i	i	i	i	i
CCC[C@@H](CNC)NC[C@H](Cc1ccccc1)NCCCCc1ccccc1	i	i	i	133	i	i
O=C(/C=C/c1ccccc1)NNC(=O)c1cccc(Cl)c1	i	i	i	i	nt	i
O=C(OCn1ncc(Br)c(Br)c1=O)c1ccccc1Cl	i	i	nt	i	90.5	i
COc1ccc(Nc2nnc(-c3ccccc3)c3ccccc23)cc1C(=O)N1CCCCC1	nt	i	i	97	i	i
CC[C@@H]1CC=CC[C@@H](C)Oc2ccccc2C(=O)N(C)[C@H](Cc2ccccc2)C(=O)N1 (mixture of isomers)	nt	nt	i	nt	nt	nt
COc1ccc2c(c1)-c1c(sn(-c3ccccc3)c1=S)C(C)(C)N2	i	i	i	i	i	nt
O=C(NN1C(=O)/C(=C\c2ccc(O)c([N+](=O)[O-])c2)SC1=S)c1ccccc1Cl	i	i	i	i	104.2	i
COc1ccc2cc(/C=N/O)c(Cl)nc2c1	i	i	i	nt	nt	nt
O=C(CSc1ccc2ccccc2c1Br)Nc1cccc(S(=O)(=O)NC2=NCCCCC2)c1	i	i	i	91	i	nt
O=C(N/N=C/c1ccccn1)c1cc(-c2ccc(Cl)cc2)nc2ccccc12	i	62	i	i	99	i
CC(C)NC(=O)N(C)C[C@@H]1OCCCC[C@@H](C)Oc2ccc(NS(=O)(=O)c3ccc(Cl)cc3)cc2C(=O)N([C@H](C)CO)C[C@H]1C	nt	nt	i	nt	nt	i
CC(C)c1c(C(=O)N/N=C/c2cccc(OCc3ccc(F)cc3)c2)nnn1-c1nonc1N	i	87.5	i	i	i	i
Cc1cccc(N=Nc2ccc(O)c3ncccc23)c1	i	92	i	99	101	nt
CC(=O)Nc1ccc2c(c1)CC(=O)N(C)C[C@H](C)[C@@H](CN(C)C(C)=O)O2	nt	nt	i	nt	nt	nt
COCc1cc(C)c(C#N)c(=S)[nH]1	80	i	nt	i	i	i
O=C(NCc1ccco1)c1cc(-c2ccc3c(c2)OCO3)on1	i	i	i	82	i	i
Cc1cccc2c1Sc1ccc(Cl)cc1CC2N1CCNCC1 (centres undefined)	nt	i	nt	102	nt	nt
COc1ccc(NC(=O)N2CCCC(c3nc(-c4ccc(C(C)C)cc4)no3)C2)cc1 (centres undefined)	i	i	i	95.9	i	i
CCN(CC)C(=O)c1ccccc1NC(=O)c1cccc(S(=O)(=O)N(CC)CC)c1	i	i	i	i	i	nt
O=C(N/N=C(\c1ccccc1)c1ccccn1)c1cccc([N+](=O)[O-])c1	i	?	nt	i	i	nt
Cc1ccccc1OCC(=O)Nc1ccccc1N1CCC(C)CC1	i	82	i	i	i	nt
CC(C)(C)c1cc(Cl)ccc1OCCOCCN1CCCC1	i	i	i	93	i	i
COc1ccc(CN(C)C[C@@H]2OCCCC[C@@H](C)Oc3ccc(NC(=O)NC(C)C)cc3C(=O)N([C@@H](C)CO)C[C@@H]2C)cc1	nt	nt	nt	nt	nt	i
CCn1c(SCC(=O)Nc2ccc3c(c2)c2ccccc2n3CC)nnc1-c1ccco1	66	i	i	i	i	i
Oc1c(Cl)cc(Cl)cc1/C=N/Nc1ncc(Br)cn1	i	i	i	i	i	i
CCN(CC)CCCNC(=S)N1CCN(c2nc(-c3ccc(F)cc3)cs2)CC1	i	i	i	93	i	i
Clc1ccccc1C(c1ccccc1)(c1ccccc1)n1ccnc1	i	50	i	i	90	i
